The text below walks through data of ChEMBL document CHEMBL3272018, “Synthesis of aziridinylallylaminophosphine oxides and sulfides as potential adjuvant cancer chemotherapeutic agents” (J Med Chem, 1976).

One may read the LD50 as the dose expected to kill half of the subjects tested. Low readings indicate a more toxic substance, high ones a less toxic substance.

In data set [1] the test system is Musca domestica. Nature of the data set: Toxicity in male house fly assessed as lowest dose required to cause complete sterility administered in food. The settings on record: in vivo, po. It counts as organism-based.
Data set [2] has as its system Musca domestica. Nature of the data set: Toxicity in male house fly assessed as lowest dose required to cause complete sterility administered in sugar. It counts as organism-based. Particulars: in vivo, po.
Data set [3] in a line: Therapeutic index, ratio of LD50 for rat allografted with rat Walker 256 cells to ED10 for antitumor activity against rat Walker 256 cells intramuscularly allografted in rat. The settings on record: read-out: TI. It counts as cell-based. In short, it runs like this:
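Therapeutic index is LD50/ED10 in the Walker 256 solid tumour system. ED10 is the dose giving a 10% tumour weight reduction, with values extrapolated from dose-response data.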

In data set [4] the test system is Rattus norvegicus. Nature of the data set: Toxicity in rat allografted with rat Walker 256 cells intramuscularly assessed as change in body weight at 0.4 mg/kg, qd administered for 5 days. It counts as organism-based. More on the design: dose 0.4 mg/kg, route intramuscular. The settings on record: in vivo, im, 120 h. In short, it runs like this:
(§1)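 Walker 256 carcinoma solid-tumour system in rats (parent line, or the line resistant to cytoxan). Dosing was one injection per day for 5 days. Toxicity was taken as the average net body-weight change of the treated group minus the average net weight change of the untreated tumour-bearing controls, in grams.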

For data set [5], the system named is W256. Nature of the data set: Antitumor activity against rat Walker 256 cells intramuscularly allografted in rat assessed as survival rate at 0.4 mg/kg, qd administered for 5 days. On the set-up: dose 0.4 mg/kg. It counts as functional, organism-based. In short, it runs like this:
(§2)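 Rats bearing Walker 256 carcinoma as a solid tumor; lines 1-8 use a cytoxan-resistant Walker 256 subline. Dosed once daily for 5 days. Treated (T) and untreated control (C) groups are compared, and the response is given as T/C percentage, reflecting increase in survival time. Host weight change is the average weight change of the test group minus that of the controls, in grams.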

The subject of data set [6] is L1210. Nature of the data set: In vivo antitumor activity against mouse L1210 cells in prognostic scoring system assessed as survival rate at 2.5 mg/kg, qd administered for 15 days. It counts as functional, organism-based. On the set-up: dose 2.5 mg/kg. In short, it runs like this:
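L1210 leukaemia in mice, run as an ascites tumour system. Injections were once daily for 9 or 15 days, or as a single dose. Response is the increase in survival time, given as T/C %, treated over untreated controls; a larger value means more activity. Weight change is the treated-group mean minus the control-group mean, in grams.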

Data set [7] in a line: Toxicity in rat allografted with rat Walker 256 cells intramuscularly. The data set is classed as organism-based.
The subject of data set [8] is W256. Nature of the data set: Antitumor activity against rat Walker 256 cells intramuscularly allografted in rat assessed as tumor growth inhibition. It counts as functional. Particulars: W256, im. In short, it runs like this:
(§3)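 Dosed once daily for 5 days. Response is tumor progression in treated (T) versus untreated control (C) animals, expressed as T/C percentage. Host weight change is reported as the average net weight change of the test group minus that of the controls, in grams.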

For data set [9], the system named is W256. Nature of the data set: Antitumor activity against rat Walker 256 cells intramuscularly allografted in rat assessed as tumor growth inhibition at 0.4 mg/kg, qd administered for 5 days relative to control. It counts as functional. The settings on record: W256, im, 120 h, route intramuscular, read-out: TGI. In short, it runs like this: as §3
Data set [10] in a line: Antitumor activity against rat Lewis-Lymphoma 8 cells allografted in Lewis-Wistar rat assessed as tumor regression at 20 mg/kg, ip administered for 2 weeks measured for 9 to 10 months relative to control. It counts as functional. The settings on record: route intraperitoneal.
Data set [11] deals with Rattus norvegicus. Nature of the data set: Toxicity in rat allografted with rat Walker 256 cells intramuscularly assessed as change in body weight at 0.3 mg/kg, qd administered for 5 days. It counts as organism-based. On the set-up: dose 0.3 mg/kg, route intramuscular. The settings on record: in vivo, im, 120 h. In short, it runs like this:
as §1

Data set [12] relates to W256. Nature of the data set: Antitumor activity against rat Walker 256 cells intramuscularly allografted in rat assessed as survival rate at 0.3 mg/kg, qd administered for 5 days. It counts as functional, organism-based. On the set-up: dose 0.3 mg/kg. In short, it runs like this:
as §2

Data set [13] relates to W256. Nature of the data set: Antitumor activity against rat Walker 256 cells intramuscularly allografted in rat assessed as tumor growth at 0.3 mg/kg, qd administered for 5 days (reference value: 9.2 g). The settings on record: route intramuscular. It counts as functional. In short, it runs like this: as §3

Calls of active or inactive are those of the source. The rule behind the calls is not given here.

With `C=CCN(C1=CCCCC1)P(=O)(N1CC1)N1CC1`, the Activity in [1] and in data set [2] was 1% throughout.

In the case of `C=CCN(CC=C)P(=S)(N1CC1)N1CC1C` (stereo not drawn), the selectivity ratio in data set [3] turned out to be 10. Also, the figures for the Activity in [4], in data set [1] and in data set [2] were -4 g, 0.25% and 0.5%, respectively. The outcome in data set [5] and in data set [6] was Active. Moreover, in data set [7], the LD50 is 4 mg/kg. For the same molecule, the ED10 in data set [8] amounted to 0.4 mg/kg. Also, the inhibition in vivo at 0.4 mg/kg in [9] was determined as 77%.

Take `C=CCN(CC=C)C(CN1CC1)C(N)=O` (stereo not drawn): in data set [10], the Activity stood at 100%.

As to `C=CCN(CC=C)P(=S)(N1CC1)N1CC1`, the median lethal dose (LD50) in data set [7] came to 2 mg/kg. For the same molecule, the Activity in [11] is recorded as 0 g; in data set [1], 0.05%; in data set [13] it was 9.5 g; in data set [2] it was 0.05%. Further, the outcome in data set [12] was Active.
